Bioassay records: PubChem, several laboratories
DDE Tn6 FP inh – inhibitors of Tn6 peptide binding to human fibrin DD(E). P02675. AID 720509. hit rate 0.21% among 370,000. inhibition, % at 8.3 µM. Fibrin DD(E) TRITC-Tn6 fluorescence polarization displacement;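 active means inhibition above a per-campaign cutoff: mean of compounds within control limits plus 3 SD, cut at about 15% in these data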;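 further: 0% = median of all compound wells on the plate and 100% = blocking peptide control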
SKN-1 inh – blocks SKN-1 activity in C. elegans. inhibition, % at 21.8 µM. hit rate 0.49% among 360,000. AID 624304. C. elegans VP596 Pgst-4::GFP/RFP ratio, acrylamide-induced, 24 h;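 active means interference check ratio from 0.5 to 1.5 plus GFP to RFP signal ratio inhibition reaching or exceeding a fixed threshold, cut at about 30% in these data, passing the limit was not always enough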
MT1-MMP act inh – blocks activation of human MT1-MMP; HT1080 RFP-PRO-GFP cells, GFP/RFP ratio fluorescence, overnight; percent of plate control window, DMSO zero; GFP/RFP ratio change, % at 20 µM; hit rate 0.061% among 360,000;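 active means GFP/RFP ratio change of at least 30% with cell ATP level not reduced by more than half and red fluorescence within 50% of control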
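Test system: HT1080 RFP-PRO-GFP cells; Benchmarks: DMSO and RFP-L50D-GFP cell wells; Timing: cells overnight before dosing, compound overnight, 37 °C, 5% CO2; Compound: one 20 µM compound dose with 1% DMSO; Read-out: GFP/RFP fluorescence ratio.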
DDE Tn7 FP inh – inhibitors of Tn7 peptide binding to human fibrin DD(E) | P02675 | FP displacement of FITC-Tn7 peptide from fibrin DD(E); 0% = median of compound wells per plate | inhibition, % at 8.3 µM | hit rate 0.13% among 370,000;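 active means inhibition above the mean of compounds falling within the control limits plus 3 SD of them, cut at about 14% in these data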;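 further: 0% = plate median of compound wells and 100% = 10 µM Aha-Tn7 peptide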
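System: human fibrin DD(E); quantity: Fibrin-DD(E) at 2 µM final; also added: fluorescent Tn7 probe at 0.1 µM; compound dosing: single nominal test concentration of 8.3 µM per compound; schedule: 10 min preincubation, 3 h with tracer, room temperature; detection: fluorescence polarization of the labelled Tn7 tracer; repeats: one replicate per compound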
DAGLB inhibitor – diacylglycerol lipase beta (human) inhibition. Q8NCG7. HEK293T DAGLB membrane lysate, EnzChek fluorogenic substrate. inhibition, % at 5.17 µM. hit rate 0.059% among 340,000. AID 504411; in the data active means inhibition above about 34%;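 further: 0% = enzyme with vehicle and 100% = wells lacking enzyme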
Target sequence (Q8NCG7 whole entry, looked up): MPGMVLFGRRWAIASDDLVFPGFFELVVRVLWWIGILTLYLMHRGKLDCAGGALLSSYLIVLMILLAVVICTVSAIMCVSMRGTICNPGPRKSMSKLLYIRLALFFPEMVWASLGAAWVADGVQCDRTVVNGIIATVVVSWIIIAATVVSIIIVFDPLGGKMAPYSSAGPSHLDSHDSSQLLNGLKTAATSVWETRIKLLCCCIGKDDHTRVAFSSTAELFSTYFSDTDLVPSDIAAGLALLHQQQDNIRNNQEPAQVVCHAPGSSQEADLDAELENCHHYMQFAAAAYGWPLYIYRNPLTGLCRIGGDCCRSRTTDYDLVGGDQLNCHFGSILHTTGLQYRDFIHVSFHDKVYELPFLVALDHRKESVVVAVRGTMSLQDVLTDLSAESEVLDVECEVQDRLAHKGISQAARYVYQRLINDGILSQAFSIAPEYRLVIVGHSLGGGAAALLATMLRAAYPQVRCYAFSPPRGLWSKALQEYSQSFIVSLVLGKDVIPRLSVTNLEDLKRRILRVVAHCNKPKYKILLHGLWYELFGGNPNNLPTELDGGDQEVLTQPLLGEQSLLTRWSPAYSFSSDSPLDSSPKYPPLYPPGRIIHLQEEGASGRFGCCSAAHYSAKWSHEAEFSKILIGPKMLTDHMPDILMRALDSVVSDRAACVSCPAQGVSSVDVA
PolyA inh – inhibitors of polyadenylation in S. cerevisiae; activity score, % at 12 µM; S. cerevisiae SKY197-pL101 polyadenylation reporter, beta-gal luminescence; efflux-impaired pdr1/pdr3 knockout yeast; score 100 = 6 SD above DMSO; AID 1875; hit rate 0.02% among 300,000;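 active means lowest replicate activity score at least 50, where 100 means six control SD above control mean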;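 further: yeast exposed to compound for 9 h at 30 °C; higher score means more reporter readthrough which indicates perturbed polyadenylation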
An asterisk follows results filed as active; i = inactive; / = no result given; + = active, no number. Rows were chosen to be rich in hits. Some 0.9% of all compounds tested hit in one or more screens of this group.

SMILES	DDE Tn6 FP inh	SKN-1 inh	MT1-MMP act inh	DDE Tn7 FP inh	DAGLB inhibitor	PolyA inh
N#Cc1ccccc1OCC(O)CS(=O)(=O)c1ccccc1 (centres undefined)	1.4	53.2*	0.6	3.9	0.2	8.3
CN(C)CCCC1Sc2ccccc2Sc2ccccc21 (centres undefined)	-0.6	9.2	-1.0	-7.4	2.0	0.2
O=C(Nc1ccccc1Oc1ccccc1)c1cccs1	-5.7	41.9*	-1.1	-1.6	-6.1	-22.4
CC(=O)CC[C@H]1CC[C@]2(CCCN(C(=O)C3CCCC3)C2)O1	5.4	/	/	-4.5	/	/
CC(=O)Nc1nc2ccc(Br)cc2s1	2.8	35.2*	-2.2	-10.8	0.7	-15.7
CCOc1cc(CCNC(=O)c2cc(-c3ccccc3)c(N3CCOCC3)s2)ccc1OC	-6.3	/	/	-3.6	/	/
CCCNCc1nnc(-c2ccccc2Cl)o1	-0.9	0.9	0.1	2.6	-2.8	28.3
O=C(COC(=O)CCC1CCCC1)Nc1ccc(Cl)cn1	-3.0	40.9*	0.4	0.2	-4.0	4.9
CC(=O)N1CCc2cc(S(=O)(=O)NC3CCN(C(=O)CCl)CC3)ccc21	5.6	/	/	1.5	/	/
COc1cccc(CO[C@H]2C=C[C@@H](c3ccccc3)O[C@@H]2COC(C)=O)c1	5.3	/	/	0.7	/	/
COc1ccc(N(C(=O)CNC(=O)c2ccco2)C(C(=O)NC2CCCCC2)c2cccnc2)cc1 (centres undefined)	-1.7	37.5*	-2.2	0.4	1.9	-2.2
CCCCCCCCCCCCCCCC[n+]1ccc(/C=N/O)cc1	-8.6	42.9*	-38.9	-2.2	1.5	/
Brc1ccsc1-c1csc(-c2ccncc2)n1	-1.3	39.8*	-1.7	1.9	-6.5	-8.8
COc1ccc(-c2cn3cc(C(F)(F)F)cc(Cl)c3n2)cc1	-8.1	33.8	4.6	-3.1	-3.7	-2.9
Nc1nc(-c2ccc(-c3ccccc3)cc2)cs1	-1.3	66.2*	-3.3	-6.7	-0.1	-57.0
C[C@H]1[C@@H](OC(=O)NCc2cccc(Cl)c2)CC[C@@]23CCCN2C(=O)CCC[C@@H]13	0.5	/	/	5.1	/	/
Cn1c(Cc2cccs2)nnc1SCC(=O)Nc1ccc2c(c1)OCO2	8.6	/	/	-3.9	/	/
N#Cc1ccc(-c2nc3c4ccccc4ccn3c2Cc2ccccc2C(F)(F)F)cc1	10.6	41.7*	2.7	2.3	/	/
CCCCS/C(=C(/C#N)C(N)=O)c1cc2c([nH]1)CCCC2	-0.9	36.6*	-14.0	1.0	-3.3	1.2
CCCCCCCCCCCCCCCC[n+]1cccc2ccccc21	-3.6	53.2*	-45.1	-4.7	8.0	/
COC(=O)[C@@]12CCCCC3=C1N(CCC3)C(=O)[C@H]2CC(=O)NCc1ccccc1	1.9	/	/	2.1	/	/
O=C(NC1CC1)c1cc(-c2ccc(Br)cc2)nc2ccccc12	1.4	36.0*	-7.3	-2.5	-3.1	/
COc1ccc(-c2csc(N)n2)cc1	-0.6	-7.0	4.8	-6.8	-1.3	7.8
CN1CCC(N[C@@H](Cc2ccccc2)C(=O)NCC(c2ccccc2)c2ccccc2)(C(=O)NC2CCCCC2)CC1	7.0	/	/	0.9	/	/
O=C(CSc1nc2ccccc2nc1N1CCCC1)N1CCN(c2cccc(C(F)(F)F)c2)CC1	3.8	/	/	-3.5	/	/
SMILES	DDE Tn6 FP inh	SKN-1 inh	MT1-MMP act inh	DDE Tn7 FP inh	DAGLB inhibitor	PolyA inh
CCNC(=S)NNC(=O)CCc1nc2cc(Cl)ccc2n(Cc2ccccc2)c1=O	-8.3	-12.1	-3.5	-3.3	-1.1	-4.8
O=C1CC(c2ccc3c(c2)OCO3)c2cc3c(cc2N1)OCO3 (centres undefined)	-3.7	-16.3	-1.4	-5.0	1.4	-20.9
CCCNC(=O)COC(=O)C1CCN(S(=O)(=O)c2ccc3c(c2)OCCO3)CC1	-3.1	45.3*	-0.1	-1.2	-1.4	0.7
CCCCn1c(N)c(Br)c(=O)[nH]c1=O	-0.9	-3.0	0.9	0.6	2.0	20.0
CCCSc1nc(N2CCOCC2)c2c(c1C#N)CC(C)(C)SC2	0.3	38.5*	-1.7	1.0	-14.3	-8.9
CC(C)c1ccc(/C=C/C(=O)Nc2ccc(CN3CCOCC3)cc2)cc1	-2.9	7.3	8.1	6.2	/	-53.7
CCOC(=O)c1c(N)sc2c1CCC(CC)C2 (centres undefined)	7.1	-5.8	-8.7	5.7	2.5	-2.0
COC(=O)[C@H](CC(C)C)N(CCc1cn(Cc2ccc(C)cc2)nn1)S(=O)(=O)c1ccccc1Br	4.6	/	/	0.3	/	/
CCNC(=O)C1(C)CCCN1C(=O)c1ccc(C#N)cc1 (centres undefined)	5.0	63.3*	2.0	-1.1	/	/
Cc1ccc(NC2=Nc3ccccc3N3C2=Nc2c(c(C)nn2-c2ccccc2)C3c2ccc(O)c(O)c2)cc1 (centres undefined)	-2.2	36.0*	-3.7	6.6	9.1	/
CCc1ccc(-n2c(SCC(=O)Nc3cc(C)[nH]n3)nc3[nH]ncc3c2=O)cc1	1.6	39.4*	0.2	3.5	-0.5	4.7
CC(=O)N1CCCN(C(=O)c2ccc3nc(Cc4cccc(Cl)c4)oc3c2)CC1	-0.4	11.6	1.4	-16.3	3.0	-6.0
CCCCOCCCNC(=O)C[C@H]1C[C@@]2(C(=O)OC)C(=C[C@H](C(C)C)O[C@@H]2C2CC2)N(CCC2=CCCCC2)C1=O	-4.3	/	/	-5.6	/	/
COCCNC[C@@]12CO[C@H](c3ccc(Cl)cc3)N1[C@@H](c1ccc(Cl)cc1)SC2	8.6	/	/	-1.6	/	/
c1ccc(-c2ccc(OCCCNC3CCCC3)cc2)cc1	-5.5	55.3*	-2.8	4.5	/	-17.6
COc1ccc2c3c(cccc13)C(=O)CC2	36.1*	49.7	-10.3	21.1*	-147.0	-15.3
CCCCNc1c2c3c(cccc3n(C)c1=O)C(=O)c1ccccc1-2	/	-6.3	-334.0	/	i	-10.6
CCN(CCCNC(=O)CC(C(=O)N1CCc2ccccc21)n1ccnc1)c1cccc(C)c1 (centres undefined)	1.2	38.2*	-0.8	-3.1	5.7	23.7
NC(=O)CSC1=N/C(=C\c2ccco2)C(=O)N1c1ccc(OC(F)F)cc1	5.4	-1.5	-1.1	5.5	0.0	7.7
CCOC(=O)C1=C(CSc2nc(-c3ccccc3)ccc2C#N)OC(N)=C(C#N)C1c1ccccc1 (centres undefined)	-0.2	37.4*	-68.1	-1.6	-4.0	-2.0
Cn1ccsc1=NC(=O)c1ccc(OC(F)(F)F)cc1	3.7	51.3*	-4.1	1.6	-4.7	1.4
COC(=O)C1CN(Cc2ccccc2)CCS(=O)(=O)N1Cc1ccc(OC)cc1 (centres undefined)	2.4	/	/	-2.9	/	/
CCN(CC)c1ccc(C(=S)N2CCN(c3ccccc3)CC2)cc1	2.0	32.3*	-4.2	-7.9	-10.1	-29.1
